# Bioassay records deposited in PubChem BioAssay by The Scripps Research Institute Molecular Screening Center.
# In the library only some 3.6% were active in any assay of this set; here they are far more common.
# PAFAH1B3 FP inh: PAFAH1B3 (human) inhibition; Q15102; recombinant PAFAH1B3, FP-rhodamine probe, fluorescence polarization; inhibition, % at 3.39 µM; actives 0.28% (n = 340,000); AID 492972;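 active = inhibition above the screen-wide average of all tested compounds plus 3 SD, cut at about 25% in these data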;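 also: 0% = enzyme with DMSO only and 100% = wells lacking PAFAH1B3 protein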
# Target sequence (Q15102 whole entry, looked up): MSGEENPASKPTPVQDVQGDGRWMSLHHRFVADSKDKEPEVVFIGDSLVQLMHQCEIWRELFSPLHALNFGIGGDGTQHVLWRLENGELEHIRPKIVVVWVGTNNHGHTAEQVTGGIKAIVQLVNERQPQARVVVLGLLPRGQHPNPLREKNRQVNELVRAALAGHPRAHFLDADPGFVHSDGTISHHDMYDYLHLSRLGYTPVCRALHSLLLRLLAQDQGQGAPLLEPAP
# PAFAH1B2 FP inh: inhibitors of human PAFAH1B2. P68402. inhibition, % at 3.39 µM. recombinant PAFAH1B2, FP-rhodamine activity probe, fluorescence polarization. actives 1.2% (n = 340,000);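 active = inhibition above the mean of all tested compounds plus 3 SD, cut at about 24% in these data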;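 also: 0% = enzyme with DMSO and 100% = wells lacking PAFAH1B2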
# Target sequence (P68402 whole entry, looked up): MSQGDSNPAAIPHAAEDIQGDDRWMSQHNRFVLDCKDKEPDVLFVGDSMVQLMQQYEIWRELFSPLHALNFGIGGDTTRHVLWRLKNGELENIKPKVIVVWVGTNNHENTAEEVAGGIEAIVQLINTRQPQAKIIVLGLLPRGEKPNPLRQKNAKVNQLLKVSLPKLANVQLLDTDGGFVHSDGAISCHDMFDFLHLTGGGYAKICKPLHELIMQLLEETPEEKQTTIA
# pPAFAH inh: inhibitors of human plasma PAF acetylhydrolase (pPAFAH). Q13093. recombinant pPAFAH, FP-rhodamine probe fluorescence polarization. inhibition, % at 3.39 µM. actives 1.5% (n = 330,000);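 active = inhibition above the mean inhibition across the screen plus 3 SD, cut at about 25% in these data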;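 also: inhibitors block binding of the rhodamine activity-based probe so polarization drops; 0% = enzyme with DMSO and 100% = wells lacking pPAFAH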
# PAFAH2 FP inh: inhibitors of human PAFAH2; recombinant PAFAH2, FP-rhodamine activity probe, fluorescence polarization; inhibition, % at 3.39 µM; actives 0.99% (n = 340,000);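 active = inhibition above the mean over all tested compounds plus 3 SD, cut at about 30% in these data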;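 also: inhibitors block probe labeling of enzyme so polarization drops; 0% = enzyme with DMSO and 100% = wells lacking PAFAH2 protein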
# IMP-1 inhibitor: inhibitors of Pseudomonas aeruginosa IMP-1 metallo-beta-lactamase | purified IMP-1, nitrocefin hydrolysis, epi-absorbance fluorescence | inhibition, % at 5.6 µM | actives 0.45% (n = 290,000) | AID 1556;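 active = inhibition above the mean plus 3 SD of all compounds in the same screening run, cut at about 4.5% in these data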;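 also: 0% = IMP-1 with DMSO and 100% = DMSO wells lacking enzyme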
#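 System: purified IMP-1; amount: IMP-1 0.2 nM before substrate addition; compound: single dose, 5.6 µM; times: 25 °C, 15 min preincubation, 25 min reaction; signal: Epi-absorbance via hydrolysed-nitrocefin quenching of white-plate fluorescence, 480/530 nm, EDTA stop; benchmarks: DMSO with and without IMP-1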
# VIM-2 inhibitor: blocks Pseudomonas aeruginosa VIM-2 metallo-beta-lactamase; purified VIM-2, nitrocefin hydrolysis, epi-absorbance fluorescence; actives 0.89% (n = 290,000); inhibition, % at 5.6 µM;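 active = inhibition above the mean of all tested compounds plus 3 SD, cutoff set per screening run, cut at about 7.5% in these data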;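 also: red hydrolysis product quenches plate fluorescence so inhibitors raise well fluorescence; 0% = enzyme with DMSO and 100% = DMSO without enzyme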
# * = called active by the depositor; · = not tested or not shown.
SMILES,PAFAH1B3 FP inh,PAFAH1B2 FP inh,pPAFAH inh,PAFAH2 FP inh,IMP-1 inhibitor,VIM-2 inhibitor
COc1ccc(Cl)cc1Nc1nc(-c2sc(NC(=O)CC(C)C)nc2C)cs1,11,9,18,1,6.8*,0
CC(Oc1ccc2c3c(c(=O)oc2c1)CCC3)C(=O)NCc1cccnc1 (configuration not stated),5,1,-2,1,-2,9.6*
COc1ccc(Cc2nc3c([nH]2)c(=O)n(C)c(=O)n3C)cc1OC,6,5,·,-1,·,·
CC(=O)Nc1ccc2nc3c(=O)n(C)c(=O)n(C)c3nc2c1,16,8,30*,5,-2,6
COc1ccc(-c2nn(C)c(=O)c3ccccc23)cc1CNS(C)(=O)=O,3,-3,1,6,-1,8.5*
O=C(Cc1cccc(NC(=O)C2CCN(C(=O)C3CCCC3)CC2)c1)Nc1cccc(C(=O)N2CCOCC2)c1,3,4,·,-6,·,·
O=C1NC(=Nc2ccc(O)cc2)S/C1=C/c1ccco1,-3,1,6,3,-2,1
Cc1nc(NC(=O)CC(C)C)sc1-c1csc(Nc2ccc(Cl)cc2Cl)n1,8,1,7,8,0,0
COc1cc(OC)cc(C(=O)OCC(=O)Nc2cccc(C(C)=O)c2)c1,6,4,1,7,-1,-1
Cc1cccc2c1c1ccc3c(c1n2C)C(=O)C=CC3=O,20,10,·,7,5.2*,2
C/C(=N\Nc1ccc(Cl)c(C(=O)O)c1)c1ccc[nH]1,17,4,33*,13,-2,-3
C=CCn1cc(/C=C/c2cc[n+](C)cc2)c2ccccc21,-3,2,6,-14,7.8*,10*
CN1C(=O)N(C)c2cccc3cccc1c23,-4,5,2,-3,-2,9.3*
O=S(=O)(c1ccc(Oc2ccc(F)c(Cl)c2)nc1)N1CCOCC1,5,7,3,9,·,·
CC(C)n1cc(CN2CCCC(CNS(=O)(=O)c3cccc4cccnc34)C2)cn1 (configuration not stated),8,2,-5,7,1,0
O=C(O)CN1C(=O)/C(=C\c2ccccc2OCc2ccc(Cl)cc2Cl)SC1=S,5,15,34*,29,0,0
CCN(CC(=O)Nc1ccc2c(c1)OCCO2)C(=O)c1cc(=O)[nH]c2ccccc12,7,1,2,4,·,·
C/C(CC(C)(C)C1CCCCC1)=N\NC(N)=S,2,41*,6,2,0,-5
COc1ccc(OC)c(NC(=O)COc2ccc3c(c2)CCC3)c1,7,1,3,1,·,·
CC1CCCCN1CCCNC(=O)c1c(O)nc2ccccn2c1=O (configuration not stated),1,3,-2,5,-1,-1
COc1c2occc2c(OC)c2c(=O)cc(C)oc12,2,4,-1,-6,-3,1
COc1ccc(CCN(C)C(=O)Cc2ccc(-c3ccccc3)cc2)cc1OC,-1,-2,10,0,8.5*,-2
CCc1ccc(/C=C2\Oc3cc(OC(=O)N4CCOCC4)ccc3C2=O)cc1,9,3,26*,3,-3,0
CCOc1ccc(NC(=O)CN(C)C(=O)C(C)Oc2ccc(Cl)cc2)cc1OCC (configuration not stated),12,4,·,5,·,·
COc1ccc(C(=O)COC(=O)CCNS(=O)(=O)c2ccccc2)c(OC)c1,2,2,22,8,·,·
SMILES,PAFAH1B3 FP inh,PAFAH1B2 FP inh,pPAFAH inh,PAFAH2 FP inh,IMP-1 inhibitor,VIM-2 inhibitor
O=C(NC(=S)Nc1nc(-c2ccc([N+](=O)[O-])cc2)cs1)c1ccco1,4,0,5,-5,62*,-5
Cn1c(N)nc2nc(CCc3ccccc3)c(=O)[nH]c2c1=O,9,3,0,1,5.2*,-1
CCC(=O)Nc1ccc(C(=O)NNC(=O)c2ccc(C)cc2)cc1,2,6,2,-1,-1,-2
CC12CC3CC(C)(C1)CC(C(=O)NC1=NCCS1)(C3)C2,5,28*,0,-2,0,-1
CCCc1nnc(SCC(=O)NC2CCCCC2)n1CCOC,11,1,5,-4,-1,-2
C[C@H]1COC(=O)[C@@H](Cc2ccc(F)cc2)CC/C=C/C[C@H](CC(=O)N(CCO)Cc2ccccc2)C(=O)N1,-2,25*,1,-7,·,·
CCOC(=O)c1c(-c2ccc(OC)cc2)oc2ccc(OCC(N)=O)cc12,-7,3,4,4,-2,1
CC(=O)NC12CC3CC(C1)CC(C(=O)N1CCN(S(=O)(=O)c4cccc(C(F)(F)F)c4)CC1)(C3)C2,-4,0,4,1,·,·
COc1cc(/C=C2\SC(=S)N(CC(=O)O)C2=O)ccc1OS(=O)(=O)c1ccc(C)cc1,21,35*,-3,8,·,·
CCS(=O)(=O)c1ccc(O)c(NC(=O)c2ccc(S(=O)(=O)N3CCCCCC3)cc2)c1,11,10,28*,13,·,·
COC1=C/C(=C/c2c(N)n3c(nc2=O)sc2cc(S(C)(=O)=O)ccc23)C=CC1=O,-5,3,1,-11,-3,-2
COc1ccc(C2=CC3=C(Br)C(=O)C(C)(OC(=O)C4CCCC4)C(=O)C3=CO2)cc1 (configuration not stated),4,7,25*,13,·,·
Cc1cc(OCC(=O)OCC(=O)N2c3ccccc3NC(=O)C2(C)C)ccc1Cl,7,12,18,1,·,·
CCOC(=O)COc1ccc2c3c(c(=O)oc2c1C)CCC3,8,7,3,5,-1,8.1*
COc1ccc(NS(=O)(=O)c2ccc(C(=O)N(C)Cc3ccc(C)o3)cc2)cc1,9,4,32*,0,·,·
Cc1ccc(S(=O)(=O)N2CCN(CC(=O)Nc3ccc(N4CCOCC4)cc3)CC2)cc1C,14,-2,5,0,-2,-3
Cc1cc(C)n(Cc2ccc(F)cc2)c(=O)c1C#N,12,2,1,-4,-1,0
CCC1COCCS(=O)(=O)N1Cc1ccc(F)cc1 (configuration not stated),-1,4,-1,8,-1,0
